In data set [1] the target is Serine/threonine-protein kinase Sgk1 (Homo sapiens) (UniProt O00141). Nature of the data set: Inhibition of human SGK at 10 uM relative to control.
The target in data set [2] is Mitogen-activated protein kinase 15 (Homo sapiens) (UniProt Q8TD08). In words: Inhibition of human MAPK15 at 10 uM relative to control.
Data set [3] deals with Glycogen synthase kinase-3 beta (Homo sapiens) (UniProt P49841). In words: Inhibition of human GSK3b at 10 uM relative to control.
Another data set concerns the target Focal adhesion kinase 1 (Homo sapiens, UniProt Q05397). Nature of the data set: Inhibition of human FAK.
Data set [4] relates to Rattus norvegicus. Nature of the data set: Insulin sensitizing activity in Sprague-Dawley rat hyperinsulinemic-euglycemic glucose clamp model assessed as glucose level during infusion of human insulin at 6000 ug/kg/min, iv for 2 mins followed by 300 ug/kg/min, iv for 28 mins measured during clamp 1 by colorimetry (reference value: 8.4 +/- 0.8 mM). The format is functional. Particulars: time 30 min, 0.5 h. The essentials:
(§1)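 Anesthetized rats; hyperinsulinemic–euglycemic clamp with human insulin infused. A baseline clamp (Clamp1) was followed by a second clamp (Clamp2) with vehicle or drug i.v. The drug was given as a low dose (1000 μg kg−1 + 50 μg kg min−1) or a high dose (6000 μg kg−1 + 300 μg kg min−1). Steady-state glucose infusion rate for euglycemia was recorded, with plasma glucose, human insulin and total insulin; mean ± SEM, n = 4–5/group.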

Data set [5] is described as follows: Protein binding in human plasma assessed as unbound fraction. The format is ADME, cell-free.
Data set [6] deals with Mitogen-activated protein kinase 1 (Mus musculus) (UniProt P63085). In words: Inhibition of mouse MAPK1 at 10 uM relative to control.
Mitogen-activated protein kinase 1 (Mus musculus), sequence (P63085 whole entry): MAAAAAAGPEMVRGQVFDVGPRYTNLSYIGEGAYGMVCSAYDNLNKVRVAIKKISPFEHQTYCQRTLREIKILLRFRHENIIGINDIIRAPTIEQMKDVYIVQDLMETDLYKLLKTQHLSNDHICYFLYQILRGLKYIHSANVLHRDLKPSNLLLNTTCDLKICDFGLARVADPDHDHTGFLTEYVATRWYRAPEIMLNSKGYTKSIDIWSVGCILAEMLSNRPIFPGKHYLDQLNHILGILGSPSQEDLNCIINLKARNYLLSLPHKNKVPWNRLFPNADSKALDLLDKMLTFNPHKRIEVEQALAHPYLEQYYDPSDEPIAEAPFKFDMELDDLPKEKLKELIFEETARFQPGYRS
The target of data set [7] is Insulin-like growth factor 1 receptor (Homo sapiens, UniProt P08069). In words: Inhibition of human IGF1R.
Insulin-like growth factor 1 receptor, sequence (P08069 31-736 limits assumed): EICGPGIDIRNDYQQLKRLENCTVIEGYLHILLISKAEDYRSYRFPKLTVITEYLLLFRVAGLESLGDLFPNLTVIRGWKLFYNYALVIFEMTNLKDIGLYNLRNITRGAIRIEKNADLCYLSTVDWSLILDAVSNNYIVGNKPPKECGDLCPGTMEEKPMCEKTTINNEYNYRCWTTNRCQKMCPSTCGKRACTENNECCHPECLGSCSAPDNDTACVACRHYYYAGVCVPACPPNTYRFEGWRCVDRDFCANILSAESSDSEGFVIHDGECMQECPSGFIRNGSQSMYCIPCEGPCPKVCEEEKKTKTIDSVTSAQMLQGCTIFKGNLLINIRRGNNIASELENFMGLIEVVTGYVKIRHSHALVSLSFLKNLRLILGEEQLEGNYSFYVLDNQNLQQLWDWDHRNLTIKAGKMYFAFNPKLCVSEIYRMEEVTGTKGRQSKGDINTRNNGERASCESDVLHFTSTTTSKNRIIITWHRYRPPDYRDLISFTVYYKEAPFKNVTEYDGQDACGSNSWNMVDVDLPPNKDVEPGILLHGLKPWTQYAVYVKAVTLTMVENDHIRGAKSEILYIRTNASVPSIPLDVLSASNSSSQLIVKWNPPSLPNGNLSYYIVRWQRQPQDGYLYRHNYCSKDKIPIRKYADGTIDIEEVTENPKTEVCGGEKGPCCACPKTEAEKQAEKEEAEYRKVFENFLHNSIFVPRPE
Insulin-like growth factor 1 receptor, sequence (P08069 741-1367 limits assumed): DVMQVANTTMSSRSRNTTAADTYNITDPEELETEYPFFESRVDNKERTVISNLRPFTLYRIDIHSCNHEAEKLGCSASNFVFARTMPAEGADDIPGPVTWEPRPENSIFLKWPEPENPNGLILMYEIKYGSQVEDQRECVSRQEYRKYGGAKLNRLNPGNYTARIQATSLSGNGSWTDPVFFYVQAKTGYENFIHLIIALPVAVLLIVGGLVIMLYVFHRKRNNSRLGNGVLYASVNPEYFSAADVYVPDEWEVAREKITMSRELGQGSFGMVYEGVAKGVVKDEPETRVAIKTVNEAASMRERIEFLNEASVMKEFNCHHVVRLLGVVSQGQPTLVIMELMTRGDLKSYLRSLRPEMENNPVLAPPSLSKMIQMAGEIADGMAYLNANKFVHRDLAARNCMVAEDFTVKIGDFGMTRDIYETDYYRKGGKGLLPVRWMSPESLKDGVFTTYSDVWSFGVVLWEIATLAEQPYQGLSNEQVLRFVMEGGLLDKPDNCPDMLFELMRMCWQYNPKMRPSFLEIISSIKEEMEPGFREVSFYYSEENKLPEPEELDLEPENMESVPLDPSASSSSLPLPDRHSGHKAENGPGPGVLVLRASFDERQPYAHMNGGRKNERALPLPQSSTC
Data set [8] relates to Rattus norvegicus. Nature of the data set: Insulin sensitizing activity in Sprague-Dawley rat hyperinsulinemic-euglycemic glucose clamp model assessed as basal total insulin level during infusion of human insulin at 6000 ug/kg/min, iv for 2 mins followed by 300 ug/kg/min, iv for 28 mins (reference value: 0.3 +/- 0.1 nM). Format: functional. Particulars: time 30 min, 0.5 h. The method, boiled down:
as §1

A further data set relates to Canis familiaris. In words: Antithrombotic activity in Beagle dog model of arterial thrombosis and bleeding assessed as increase in bleeding time at 0.005 to 0.24 ug/kg/min, iv via bolus for 29 mins and measured for 15 mins. Format: functional, organism-based. Particulars: Canis lupus familiaris. The essentials:
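Modified Folts' model of thrombosis in a damaged, stenosed femoral artery of anesthetized dogs. Animals first received saline vehicle. Consecutive i.v. doses then followed, each given over a 30-min period as a bolus (0.03–1.3 μg kg−1) plus an infusion (0.005–0.24 μg kg min−1). Read-outs were cyclic flow reductions, expressed as % restoration of blood flow, plus bleeding time, blood loss and plasma drug exposure. Mean ± SEM, n = 6.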

Data set [9] relates to Rattus norvegicus. Nature of the data set: Insulin sensitizing activity in Sprague-Dawley rat hyperinsulinemic-euglycemic glucose clamp model assessed as basal glucose level during infusion of human insulin at 1000 ug/kg/min, iv for 2 mins followed by 50 ug/kg/min, iv for 28 mins by colorimetry (reference value: 8.1 +/- 0.7 mM). The format is functional. As to conditions: time 30 min, 0.5 h. The method, boiled down:
as §1

In data set [10] the target is Rho-associated protein kinase 2 (Rattus norvegicus) (UniProt Q62868). In words: Inhibition of rat ROCK2 at 10 uM relative to control.
The target in data set [11] is Mitogen-activated protein kinase 11 (Homo sapiens) (UniProt Q15759). Nature of the data set: Inhibition of human p38b at 10 uM relative to control.
Mitogen-activated protein kinase 11 (Homo sapiens), sequence (Q15759 whole entry): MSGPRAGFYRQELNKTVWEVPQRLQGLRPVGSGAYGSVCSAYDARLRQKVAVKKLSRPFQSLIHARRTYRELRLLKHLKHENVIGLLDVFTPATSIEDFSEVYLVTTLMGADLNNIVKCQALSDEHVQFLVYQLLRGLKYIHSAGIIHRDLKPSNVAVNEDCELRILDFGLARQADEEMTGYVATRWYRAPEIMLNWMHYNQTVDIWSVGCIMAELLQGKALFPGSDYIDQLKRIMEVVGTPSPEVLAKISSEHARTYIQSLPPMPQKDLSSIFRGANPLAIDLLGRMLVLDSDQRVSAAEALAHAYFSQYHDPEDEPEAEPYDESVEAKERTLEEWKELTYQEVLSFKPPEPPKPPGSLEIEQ

Activity calls are given as the source filed them. The rule behind the calls is not given here. Where only a bound is given, the exact number is not on record here.

Focal adhesion kinase 1, sequence (Q05397 whole entry, the tested form may be a part): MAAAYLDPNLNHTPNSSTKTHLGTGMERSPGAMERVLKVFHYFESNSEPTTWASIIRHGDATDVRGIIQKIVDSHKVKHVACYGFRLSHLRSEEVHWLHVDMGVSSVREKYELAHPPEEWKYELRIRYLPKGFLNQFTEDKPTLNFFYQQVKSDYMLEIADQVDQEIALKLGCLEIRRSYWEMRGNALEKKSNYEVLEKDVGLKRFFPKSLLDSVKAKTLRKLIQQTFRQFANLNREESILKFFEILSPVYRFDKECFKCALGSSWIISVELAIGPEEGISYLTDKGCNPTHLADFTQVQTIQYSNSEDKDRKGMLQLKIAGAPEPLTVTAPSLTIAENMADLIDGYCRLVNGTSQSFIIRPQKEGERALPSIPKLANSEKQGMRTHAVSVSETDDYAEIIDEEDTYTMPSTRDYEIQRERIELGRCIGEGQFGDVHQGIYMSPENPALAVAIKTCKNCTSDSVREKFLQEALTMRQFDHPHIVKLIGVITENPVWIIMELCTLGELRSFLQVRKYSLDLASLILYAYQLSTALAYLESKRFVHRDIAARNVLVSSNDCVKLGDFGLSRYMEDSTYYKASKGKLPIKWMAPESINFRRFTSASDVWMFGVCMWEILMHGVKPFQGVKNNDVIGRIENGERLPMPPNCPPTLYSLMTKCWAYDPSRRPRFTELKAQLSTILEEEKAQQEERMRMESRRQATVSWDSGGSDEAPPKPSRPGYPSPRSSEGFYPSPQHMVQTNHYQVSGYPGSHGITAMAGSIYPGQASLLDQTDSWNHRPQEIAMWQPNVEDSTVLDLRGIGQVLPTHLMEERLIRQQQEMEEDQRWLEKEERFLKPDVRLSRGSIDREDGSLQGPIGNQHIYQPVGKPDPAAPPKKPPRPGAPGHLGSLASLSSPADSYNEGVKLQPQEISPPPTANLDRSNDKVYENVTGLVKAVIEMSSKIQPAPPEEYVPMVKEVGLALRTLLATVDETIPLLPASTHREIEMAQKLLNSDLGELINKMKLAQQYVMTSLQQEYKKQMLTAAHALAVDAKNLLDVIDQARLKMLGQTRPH
Glycogen synthase kinase-3 beta (Homo sapiens), sequence (P49841 whole entry, looked up): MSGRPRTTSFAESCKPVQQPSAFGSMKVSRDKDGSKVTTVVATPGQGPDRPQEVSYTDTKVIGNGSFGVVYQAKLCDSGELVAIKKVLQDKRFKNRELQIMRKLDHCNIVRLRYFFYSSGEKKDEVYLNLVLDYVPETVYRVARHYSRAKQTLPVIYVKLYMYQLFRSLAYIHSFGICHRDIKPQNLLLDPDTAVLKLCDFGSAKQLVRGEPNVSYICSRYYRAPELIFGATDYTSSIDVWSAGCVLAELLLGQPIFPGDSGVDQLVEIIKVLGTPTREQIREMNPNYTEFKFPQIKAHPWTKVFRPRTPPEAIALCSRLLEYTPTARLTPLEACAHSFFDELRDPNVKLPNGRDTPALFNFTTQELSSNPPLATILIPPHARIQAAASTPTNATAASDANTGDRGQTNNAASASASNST
Serine/threonine-protein kinase Sgk1 (Homo sapiens), sequence (O00141 whole entry): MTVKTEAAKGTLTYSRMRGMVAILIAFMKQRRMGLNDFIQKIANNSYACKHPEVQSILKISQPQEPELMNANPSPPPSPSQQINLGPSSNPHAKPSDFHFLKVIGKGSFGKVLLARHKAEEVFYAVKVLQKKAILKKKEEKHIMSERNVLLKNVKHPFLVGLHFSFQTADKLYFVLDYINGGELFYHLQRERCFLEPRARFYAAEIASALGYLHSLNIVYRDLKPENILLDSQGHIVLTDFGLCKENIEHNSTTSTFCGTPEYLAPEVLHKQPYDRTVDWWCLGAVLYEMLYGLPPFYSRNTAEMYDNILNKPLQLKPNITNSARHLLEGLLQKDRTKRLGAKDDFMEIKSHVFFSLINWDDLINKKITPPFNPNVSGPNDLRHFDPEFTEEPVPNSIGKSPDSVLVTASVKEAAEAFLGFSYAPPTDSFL
Mitogen-activated protein kinase 15 (Homo sapiens), sequence (Q8TD08 whole entry): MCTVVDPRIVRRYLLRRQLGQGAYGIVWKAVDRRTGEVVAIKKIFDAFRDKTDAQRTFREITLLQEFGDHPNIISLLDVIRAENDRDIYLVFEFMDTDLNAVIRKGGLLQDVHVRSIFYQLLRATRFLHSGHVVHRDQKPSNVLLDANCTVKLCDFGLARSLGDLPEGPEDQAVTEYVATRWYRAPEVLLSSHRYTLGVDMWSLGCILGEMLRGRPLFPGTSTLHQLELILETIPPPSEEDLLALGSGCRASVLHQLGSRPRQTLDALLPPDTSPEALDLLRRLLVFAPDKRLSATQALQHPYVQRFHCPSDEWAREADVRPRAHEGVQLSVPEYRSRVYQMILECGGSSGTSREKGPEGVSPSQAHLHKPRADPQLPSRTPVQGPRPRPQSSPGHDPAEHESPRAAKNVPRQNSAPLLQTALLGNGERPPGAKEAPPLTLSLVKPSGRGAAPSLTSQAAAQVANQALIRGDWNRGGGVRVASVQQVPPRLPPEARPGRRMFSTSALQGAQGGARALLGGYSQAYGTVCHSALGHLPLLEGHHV

As usually defined, the inhibition is the drop in the measured response relative to a control, in per cent. As a reminder, the IC50 is the midpoint of a concentration-inhibition curve. Low readings indicate greater potency in that assay, high ones weaker potency in that assay. As a reminder, the fraction unbound is the share of the substance not bound to proteins or other matrix. For the compound `Cc1cc([C@@H](C)Nc2ccccc2C(=O)O)c2nc(N3CCOCC3)cc(=O)n2c1` [AZD-6482], the inhibition in [1] was -5.8%; in [2], 14%; in data set [3], 21%; in data set [6], 3.6%; in data set [10], -1.5%; in data set [11], 18%. Besides, the IC50 at Focal adhesion kinase 1 was above 1000 µM; in data set [7], above 258 µM. For the same compound, the Activity with Rattus norvegicus [4] is on record as 7.6 mM; in the data set with Rattus norvegicus [8], 0.4 nM; in the data set on Rattus norvegicus [9] it was 7.6 mM. Also, the fraction unbound in data set [5] stood at 0.08. Also, in the data set on Canis familiaris, the outcome was inactive.
